{
  "source": "PubChem BioAssay AID624368",
  "about": "(Broad Institute, 2012)",
  "note": "Calls of active or inactive are those of the source.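 How the source made its calls: active means viability drop with AC50 at most twice the sample's highest valid dose; inconclusive means flat curve with moderate loss, or a poor fit; inactive means the rest.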",
  "data": [
    {"system": "not listed separately", "test": "A375 melanoma cell proliferation, dose response, counter-screen for MITF inhibitor project, CellTiter-Glo luminescence, dry powder, set 5 (AID 624368)", "conditions": "A375 viability, CellTiter-Glo ATP luminescence, 24 h; at 35 µM (top of the series)", "how_it_was_run": "(§1)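 Detection: ATP luminescence, CellTiter-Glo / Material: MITF-independent A375 melanoma cells / Incubation: 24 h compound exposure, 37 °C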", "values": [
      {"smiles": "O=C1C=C(NS(=O)(=O)c2ccc(Br)cc2)C(=O)c2ccccc21", "activity change, negative = cytotoxicity": "2.29% (inactive)"},
      {"smiles": "CCN1CCN(C2=C(NS(=O)(=O)c3ccc(Br)cc3)C(=O)c3ccccc3C2=O)CC1", "activity change, negative = cytotoxicity": "8.86% (inactive)"},
      {"smiles": "O=C1C(NS(=O)(=O)c2ccccc2)=C(N2CCCCC2)C(=O)c2ccccc21", "activity change, negative = cytotoxicity": "0.773% (inactive)"},
      {"smiles": "O=C1C(Nc2ccccc2)=C(NS(=O)(=O)c2ccccc2[N+](=O)[O-])C(=O)c2ccccc21", "activity change, negative = cytotoxicity": "-2.72% (inactive)"},
      {"smiles": "NC1=C(NS(=O)(=O)c2ccc(Br)s2)C(=O)c2ccccc2C1=O", "activity change, negative = cytotoxicity": "3.75% (inactive)"},
      {"smiles": "O=C1C(NS(=O)(=O)c2ccccc2)=C(N2CCOCC2)C(=O)c2ccccc21", "activity change, negative = cytotoxicity": "-1.41% (inactive)"},
      {"smiles": "NC1=C(c2ccc(OC(F)(F)F)cc2)C(=O)c2ccccc2C1=O", "activity change, negative = cytotoxicity": "-3.65% (inactive)"},
      {"smiles": "CNC1=CC(=O)c2ccccc2C1=O", "activity change, negative = cytotoxicity": "3.5% (inactive)"}
    ]},
    {"system": "A375 viability, CellTiter-Glo ATP luminescence, 24 h", "test": "A375 melanoma cell proliferation, dose response, counter-screen for MITF inhibitor project, CellTiter-Glo luminescence, dry powder, set 5 (AID 624368)", "conditions": "not given", "how_it_was_run": "as §1", "values": [
      {"smiles": "CC1CCN(CC(CS(=O)(=O)c2ccc([N+](=O)[O-])cc2)N2CCC(C)CC2)CC1", "note": "(configuration not stated)", "AC50": "> 70 µM (inactive)"},
      {"smiles": "O=C1C(NS(=O)(=O)c2ccccc2)=C(c2ccccc2)C(=O)c2ccccc21", "AC50": "> 70 µM (inactive)"},
      {"smiles": "CCN1CCN(C2=C(NS(=O)(=O)c3ccc(Br)s3)C(=O)c3ccccc3C2=O)CC1", "AC50": "> 70 µM (inactive)"},
      {"smiles": "C=CCNC1=C(N(C)C(C)=O)C(=O)c2ccccc2C1=O", "AC50": "23 µM"},
      {"smiles": "O=C1C(Nc2ccccc2)=C(N2CCSCC2)C(=O)c2ccccc21", "AC50": "> 70 µM (inactive)"},
      {"smiles": "O=C1C(NS(=O)(=O)c2cccs2)=C(N2CCCCC2)C(=O)c2ccccc21", "AC50": "> 70 µM (inactive)"},
      {"smiles": "CN1CCN(C2=C(Nc3ccccc3)C(=O)c3ccccc3C2=O)CC1", "AC50": "> 70 µM (inactive)"},
      {"smiles": "COc1ccc(S(=O)(=O)N(C(C)=O)c2ccc(OC(C)=O)c3ccccc23)cc1[N+](=O)[O-]", "AC50": "> 70 µM (inactive)"},
      {"smiles": "NC1=CC(=O)c2ccccc2C1=O", "AC50": "> 70 µM (inactive)"},
      {"smiles": "C=CCNC1=C(Cl)C(=O)c2ccccc2C1=O", "AC50": "> 70 µM (inactive)"},
      {"smiles": "NC1=C(NS(=O)(=O)c2cccs2)C(=O)c2ccccc2C1=O", "AC50": "> 70 µM (inactive)"},
      {"smiles": "O=C(CNc1cccc2ccccc12)N/N=C/c1ccc([N+](=O)[O-])o1", "AC50": "> 70 µM (inactive)"},
      {"smiles": "O=C(NC1=C(N2CCOCC2)C(=O)c2ccccc2C1=O)c1ccc(Br)cc1", "AC50": "> 70 µM (inactive)"},
      {"smiles": "NC1=C(NS(=O)(=O)c2ccc(Br)cc2)C(=O)c2ccccc2C1=O", "AC50": "> 70 µM (inactive)"},
      {"smiles": "NC1=C(c2ccccc2)C(=O)c2ccccc2C1=O", "AC50": "> 70 µM (inactive)"},
      {"smiles": "COC1=C(Nc2ccccc2)C(=O)c2ccccc2C1=O", "AC50": "> 70 µM (inactive)"},
      {"smiles": "O=C1C=C(NS(=O)(=O)c2cccs2)C(=O)c2ccccc21", "AC50": "> 70 µM (inactive)"},
      {"smiles": "CN1CCN(C2=C(NC(=O)c3ccc(Br)cc3)C(=O)c3ccccc3C2=O)CC1", "AC50": "32.2 µM"},
      {"smiles": "CCN(CC)CCNC1=C(Nc2ccccc2)C(=O)c2ccccc2C1=O", "AC50": "> 70 µM (inactive)"},
      {"smiles": "O=C1C(NS(=O)(=O)c2ccc(Br)s2)=C(N2CCSCC2)C(=O)c2ccccc21", "AC50": "> 70 µM (inactive)"},
      {"smiles": "O=C1C(NS(=O)(=O)c2ccc(Br)s2)=C(N2CCCCC2)C(=O)c2ccccc21", "AC50": "> 70 µM (inactive)"},
      {"smiles": "CCN1CCN(C2=C(NC(=O)c3ccc(Br)cc3)C(=O)c3ccccc3C2=O)CC1", "AC50": "28 µM"},
      {"smiles": "Cc1nc2ccccc2n1/N=C/c1ccc([N+](=O)[O-])s1", "AC50": "> 70 µM (inactive)"},
      {"smiles": "O=C1C(NS(=O)(=O)c2cccs2)=C(c2ccccc2)C(=O)c2ccccc21", "AC50": "> 70 µM (inactive)"},
      {"smiles": "O=C1C=C(Nc2ccccc2)C(=O)c2ccccc21", "AC50": "> 70 µM (inactive)"},
      {"smiles": "O=C1C(Nc2ccccc2)=C(N2CCOCC2)C(=O)c2ccccc21", "AC50": "> 70 µM (inactive)"},
      {"smiles": "O=C1C(NS(=O)(=O)c2ccc(Br)s2)=C(N2CCOCC2)C(=O)c2ccccc21", "AC50": "> 70 µM (inactive)"},
      {"smiles": "CN1CCN(C2=C(NS(=O)(=O)c3ccc(Br)s3)C(=O)c3ccccc3C2=O)CC1", "AC50": "> 70 µM (inactive)"},
      {"smiles": "O=C1C(Nc2ccccc2)=C(N2CCCCC2)C(=O)c2ccccc21", "AC50": "> 70 µM (inactive)"},
      {"smiles": "NC1=C(NC(=O)c2ccccc2)C(=O)c2ccccc2C1=O", "AC50": "> 70 µM (inactive)"},
      {"smiles": "O=C1C=C(NS(=O)(=O)c2ccccc2)C(=O)c2ccccc21", "AC50": "> 70 µM (inactive)"},
      {"smiles": "CC(=O)N(C)C1=C(N2CCN(C)CC2)C(=O)c2ccccc2C1=O", "AC50": "24.3 µM"},
      {"smiles": "COC1=C(NS(=O)(=O)c2ccccc2)C(=O)c2ccccc2C1=O", "AC50": "> 70 µM (inactive)"},
      {"smiles": "COC1=C(NS(=O)(=O)c2cccs2)C(=O)c2ccccc2C1=O", "AC50": "> 70 µM (inactive)"},
      {"smiles": "O=C(NC1=C(c2ccccc2)C(=O)c2ccccc2C1=O)c1ccco1", "AC50": "29.1 µM"},
      {"smiles": "O=C(NC1=C(N2CCSCC2)C(=O)c2ccccc2C1=O)c1ccc(Br)cc1", "AC50": "> 70 µM (inactive)"},
      {"smiles": "O=C(NC1=C(N2CCCCC2)C(=O)c2ccccc2C1=O)c1ccc(Br)cc1", "AC50": "> 70 µM (inactive)"},
      {"smiles": "NC1=C(NS(=O)(=O)c2ccccc2)C(=O)c2ccccc2C1=O", "AC50": "> 70 µM (inactive)"},
      {"smiles": "CCN(CC)CCCNC1=C(Nc2ccccc2)C(=O)c2ccccc2C1=O", "AC50": "> 70 µM (inactive)"},
      {"smiles": "Cc1ccc(C(=O)NC2=C(c3ccccc3)C(=O)c3ccccc3C2=O)o1", "AC50": "32 µM"},
      {"smiles": "COC1=C(NS(=O)(=O)c2ccc(Br)cc2)C(=O)c2ccccc2C1=O", "AC50": "> 70 µM (inactive)"},
      {"smiles": "C=CCNC1=C(Nc2ccccc2)C(=O)c2ccccc2C1=O", "AC50": "> 70 µM (inactive)"},
      {"smiles": "O=C1C(Nc2ccccc2)=C(c2ccccc2)C(=O)c2ccccc21", "AC50": "> 70 µM (inactive)"},
      {"smiles": "C[C@@H](NC1=C(Nc2ccccc2)C(=O)c2ccccc2C1=O)c1ccccc1", "AC50": "> 70 µM (inactive)"}
    ]}
  ]
}
